Results taken from ChEMBL document CHEMBL1131498, “Design, synthesis, and evaluation of the multidrug resistance-reversing activity of D-glucose mimetics of hapalosin” (J Med Chem, 1998).
Values after ≈ are worked out from the molar mass of the structure shown.

Tests used:
Details in all cases: Homo sapiens
HL-60 [1] = test: Effective concentration against HL-60/ADR cells using MRP-mediated MDR assay using 2 nM vincristine which results in 50% of the cells being killed in the presence of particular cytotoxic drug.; type: functional, cell-based
In short: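 Human promyelocytic leukemia HL-60/ADR cells (MRP-expressing, no P-gp) given varying compound concentrations plus 2 nM vincristine for 48 h. Survival by MTS tetrazolium metabolism (CellTiter AQueous); % killed as decrease vs control cultures. Triplicates, mean ± SD; approximate concentration (μg/mL) giving 50% kill.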

MCF7 [2] = test: Inhibitory concentration against MCF-7/ADR cells using P-gp-mediated MDR assay using 25 nM actinomycin D which inhibit cells proliferation by 20% in the absence of particular cytotoxic drug; type: functional
In short: (§1)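 MCF-7/ADR cells (from NCI, RPMI 1640 + 10% FBS, 50 μg/mL gentamycin) seeded at ~15% confluency, 24 h attachment, then eight doses of compound alone (PBS in place of actinomycin D) for 48 h. Sulforhodamine B staining; % kill vs ethanol solvent controls. Triplicates, mean ± SD; approximate concentration (μg/mL) giving 20% growth inhibition.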

HL-60 [3] = test: Inhibitory concentration against HL-60/ADR cells using MRP-mediated MDR assay using 2 nM vincristine which inhibits cell proliferation by 20% in the absence of particular cytotoxic drug; type: functional
In short: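 HL-60/ADR leukemia cells (MRP-expressing) exposed 48 h to varying compound concentrations alone, PBS replacing vincristine. Viability by MTS tetrazolium metabolism (CellTiter AQueous), % decrease vs controls. Triplicates, mean ± SD; approximate concentration (μg/mL) inhibiting proliferation by 20%.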

MCF7 [4] = test: Effective concentration against MCF-7/ADR cells using P-gp-mediated MDR assay using 25 nM actinomycin D which results in 50% of the cells being killed in the presence of particular cytotoxic drug.; type: functional, cell-based
In short: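 MCF-7/ADR cells (from NCI, grown in RPMI 1640 + 10% FBS, 50 μg/mL gentamycin) seeded at ~15% confluency, 24 h recovery, then eight doses of compound with 25 nM actinomycin D for 48 h. Survival by sulforhodamine B staining; % killed as decrease in binding vs ethanol solvent controls. Triplicates, mean ± SD; approximate concentration (μg/mL) giving 50% kill read from curves.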

MCF7 [5] = test: Inhibitory concentration against MCF-7/ADR cells using P-gp-mediated MDR assay using 25 nM actinomycin D which inhibits cell proliferation by 20% in the absence of particular cytotoxic drug; type: functional; in short: as §1

SMILES	EC50 (HL-60 [1])	IC20 (MCF7 [2])	IC20 (HL-60 [3])	EC50 (MCF7 [4])	IC20 (MCF7 [5])
CCCCCCCO[C@H]1[C@H](O)[C@@H](CC(C)C)O[C@H](OCc2ccccc2)[C@@H]1OCc1ccccc1	2.5 µg/mL	10 µg/mL (≈ 20.6 µM)	> 20 µg/mL	6 µg/mL	–
CCCCCCCO[C@@H]1[C@@H](O)[C@@H](OCc2ccccc2)O[C@@H]2CO[C@@H](c3ccc(OC)cc3)O[C@@H]12	2.5 µg/mL	12 µg/mL (≈ 24.7 µM)	> 20 µg/mL	2.5 µg/mL	–
CCCCCCCO[C@@H]1[C@@H](OCc2ccccc2)[C@@H](OCc2ccccc2)O[C@H](C=C(C)C)[C@H]1OCc1ccc(OC)cc1	> 20 µg/mL	> 20 µg/mL	> 20 µg/mL	> 20 µg/mL	–
CCCCCCCO[C@@H]1[C@@H](OCc2ccccc2)[C@@H](OCc2ccccc2)O[C@H](CC(C)C)[C@H]1OCc1ccc(OC)cc1	> 20 µg/mL	> 20 µg/mL	> 20 µg/mL	> 20 µg/mL	–
CCCCCCCO[C@@H]1[C@@H](OCc2ccccc2)[C@@H](OCc2ccccc2)O[C@H](CO)[C@H]1OCc1ccc(OC)cc1	1.7 µg/mL	6 µg/mL (≈ 10.4 µM)	6 µg/mL (≈ 10.4 µM)	3 µg/mL	–
CCCCCCCO[C@@H]1[C@@H](OCc2ccccc2)[C@@H](OCc2ccccc2)O[C@H](CC(C)C)[C@H]1OC	18 µg/mL	> 20 µg/mL	> 20 µg/mL	> 20 µg/mL	–
CCCCCCC[C@H]1OC(=O)C[C@@H](O)[C@H](Cc2ccccc2)N(C)C(=O)[C@H](C(C)C)OC(=O)[C@H]1C [HAPALOSIN]	0.7 µg/mL	–	6 µg/mL (≈ 12.3 µM)	1 µg/mL	6 µg/mL (≈ 12.3 µM)
CCCCCCCO[C@@H]1[C@@H](O)[C@@H](OCc2ccccc2)O[C@H](CC(C)C)[C@H]1OCc1ccc(OC)cc1	1.8 µg/mL	12 µg/mL (≈ 23.3 µM)	> 20 µg/mL	4 µg/mL	–
CCCCCCCO[C@@H]1[C@@H](O)[C@@H](OCc2ccccc2)O[C@H](CO)[C@H]1O	10 µg/mL	> 20 µg/mL	> 20 µg/mL	> 20 µg/mL	–
CCCCCCCO[C@@H]1[C@@H](O)[C@@H](OCc2ccccc2)O[C@H](CC(C)C)[C@H]1O	3.5 µg/mL	12 µg/mL (≈ 30.4 µM)	> 20 µg/mL	6 µg/mL	–
CCCCCCCO[C@@H]1[C@@H](OCc2ccccc2)[C@@H](OCc2ccccc2)O[C@@H]2CO[C@@H](c3ccc(OC)cc3)O[C@@H]12	2.5 µg/mL	> 20 µg/mL	> 20 µg/mL	> 20 µg/mL	–
COc1ccc(CCN(C)CCCC(C#N)(c2ccc(OC)c(OC)c2)C(C)C)cc1OC (stereo unspecified) [VERAPAMIL]	1.8 µg/mL	> 20 µg/mL	> 20 µg/mL	1 µg/mL	–
CCCCCCCO[C@@H]1[C@@H](OCc2ccccc2)[C@@H](OCc2ccccc2)O[C@H](C=O)[C@H]1OCc1ccc(OC)cc1	1.5 µg/mL	5 µg/mL (≈ 8.67 µM)	1.8 µg/mL (≈ 3.12 µM)	4 µg/mL	–
CCCCCCCO[C@@H]1[C@@H](O)[C@@H](OCc2ccccc2)O[C@H](CC(C)C)[C@H]1OC	10 µg/mL	20 µg/mL (≈ 49 µM)	> 20 µg/mL	7 µg/mL	–
